Active and inactive are the calls of the source. The rule behind the calls is not given here.
Columns and labels:
Staphylococcus aureus [1] = test: Antibacterial activity against methicillin-resistant Staphylococcus aureus clinical isolate 1-may after 16 to 20 hrs by broth microdilution method; type: functional
Method in brief: (§1)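 CLSI broth microdilution in Mueller-Hinton broth. A 4-6 h culture was diluted to about 10⁶ CFU/mL and mixed 1:1 with compound dilutions prepared at 256 to 0.5 µg/mL from aqueous stocks. Plates were incubated at 37 °C for 16-20 h and read visually for MIC. Each concentration was run in duplicate, and the experiment was repeated at least twice. Vancomycin and meropenem were comparators.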

Staphylococcus aureus [2] = test: Antibacterial activity against methicillin-resistant Staphylococcus aureus clinical isolate 1207007 after 16 to 20 hrs by broth microdilution method; type: functional; method in brief: as §1
Escherichia coli [3] = test: Antibacterial activity against drug-resistant NDM1 producing Escherichia coli clinical isolate 1460 after 16 to 20 hrs by broth microdilution method; type: functional; method in brief: as §1
Klebsiella pneumoniae [4] = test: Antibacterial activity against drug-resistant carbapenemase producing Klebsiella pneumoniae clinical isolate KP-14-2 after 16 to 20 hrs by broth microdilution method; type: functional; method in brief: as §1
Klebsiella pneumoniae [5] = test: Antibacterial activity against drug-resistant carbapenemase producing Klebsiella pneumoniae clinical isolate KP-13-55 after 16 to 20 hrs by broth microdilution method; type: functional; method in brief: as §1
Escherichia coli [6] = test: Antibacterial activity against drug-resistant NDM1 producing Escherichia coli clinical isolate CF-15-61 after 16 to 20 hrs by broth microdilution method; type: functional; method in brief: as §1
Escherichia coli [7] = test: Induction of inner membrane permeabilization in Escherichia coli ATCC 25922 at 10 to 20 ug/ml measured every 2 mins for 12 mins by propidium iodide staining-based fluorescence assay; type: functional, organism-based
Method in brief: (§2)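 Mid-log cells (~10⁸ CFU/mL) were suspended in PBS (S. aureus) or HEPES/glucose/KCl (E. coli). They were preincubated with propidium iodide for 30 min (S. aureus) or 40 min (E. coli), and baseline fluorescence was read for 8 min. Compound was added to 20 µg/mL final, and fluorescence (ex 535/em 617 nm) was read every 2 min for 12 min.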

Staphylococcus aureus [8] = test: Antibacterial activity against methicillin-resistant Staphylococcus aureus clinical isolate 0906202 after 16 to 20 hrs by broth microdilution method; type: functional; method in brief: as §1
Staphylococcus aureus [9] = test: Antibacterial activity against methicillin-resistant Staphylococcus aureus clinical isolate 0831010 after 16 to 20 hrs by broth microdilution method; type: functional; method in brief: as §1
Escherichia coli [10] = test: Antibacterial activity against drug-resistant NDM1 producing Escherichia coli clinical isolate Ecl-14-59 after 16 to 20 hrs by broth microdilution method; type: functional; method in brief: as §1
Klebsiella pneumoniae [11] = test: Antibacterial activity against drug-resistant carbapenemase producing Klebsiella pneumoniae clinical isolate KP-14-8 after 16 to 20 hrs by broth microdilution method; type: functional; method in brief: as §1
Klebsiella pneumoniae [12] = test: Antibacterial activity against drug-resistant carbapenemase producing Klebsiella pneumoniae clinical isolate KP-13-54 after 16 to 20 hrs by broth microdilution method; type: functional; method in brief: as §1
Staphylococcus aureus [13] = test: Antibacterial activity against methicillin-resistant Staphylococcus aureus clinical isolate 1105183 cono7 after 16 to 20 hrs by broth microdilution method; type: functional; method in brief: as §1
Salmonella enterica = test: Antibacterial activity against Salmonella enterica ATCC 13076 after 16 to 20 hrs by broth microdilution method; type: functional
Method in brief: (§3)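 Broth microdilution per CLSI. Bacteria grown 4-6 h (about 10⁸ CFU/mL), then diluted to about 10⁶ CFU/mL. Medium: Mueller-Hinton broth, except Luria-Bertani broth for E. coli. Compounds in sterile water, twofold series 256-0.5 µg/mL, mixed 1:1 with inoculum, 37 °C for 16-20 h. MIC is the lowest concentration without visible growth. Duplicate wells; experiment repeated at least twice.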

Staphylococcus aureus [14] = test: Antibacterial activity against methicillin-resistant Staphylococcus aureus clinical isolate 20131012632sau after 16 to 20 hrs by broth microdilution method; type: functional; method in brief: as §1
Klebsiella pneumoniae [15] = test: Antibacterial activity against drug-resistant carbapenemase producing Klebsiella pneumoniae clinical isolate KP-14-18 after 16 to 20 hrs by broth microdilution method; type: functional; method in brief: as §1
Staphylococcus aureus [16] = test: Antibacterial activity against methicillin-resistant Staphylococcus aureus clinical isolate 20130911034sau after 16 to 20 hrs by broth microdilution method; type: functional; method in brief: as §1
Klebsiella pneumoniae [17] = test: Antibacterial activity against drug-resistant carbapenemase producing Klebsiella pneumoniae clinical isolate KP-13-45 after 16 to 20 hrs by broth microdilution method; type: functional; method in brief: as §1
Staphylococcus aureus [18] = test: Induction of inner membrane permeabilization in Staphylococcus aureus ATCC 29213 at 10 to 20 ug/ml measured every 2 mins for 12 mins by propidium iodide staining-based fluorescence assay; type: functional, organism-based; method in brief: as §2
Enterococcus faecalis = test: Antibacterial activity against Enterococcus faecalis ATCC 29212 after 16 to 20 hrs by broth microdilution method; type: functional; method in brief: as §3
Escherichia coli [19] = test: Antibacterial activity against Escherichia coli ATCC 25922 after 16 to 20 hrs by broth microdilution method; type: functional; method in brief: as §3
Escherichia coli [20] = test: Antibacterial activity against drug-resistant NDM1 producing Escherichia coli clinical isolate SM-15-84 after 16 to 20 hrs by broth microdilution method; type: functional; method in brief: as §1
Escherichia coli [21] = test: Antibacterial activity against drug-resistant NDM1 producing Escherichia coli clinical isolate Ecl-14-56 after 16 to 20 hrs by broth microdilution method; type: functional; method in brief: as §1
Escherichia coli [22] = test: Antibacterial activity against drug-resistant NDM1 producing Escherichia coli clinical isolate Ecl-14-58 after 16 to 20 hrs by broth microdilution method; type: functional; method in brief: as §1
[23] = Hemolytic activity in sheep RBC after 1 hr; type: ADME, cell-based, Ovis aries, Erythrocyte; conditions: sheep red blood cells (erythrocytes)
Method in brief: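 Sheep red blood cells (150 µL suspension) mixed with 50 µL of compound dilutions (5120-10 µg/mL), 1 h at 37 °C, then centrifuged. Supernatant read at 540 nm. Percent hemolysis calculated relative to RBC-only control (0%) and 0.1% Triton X-100 (100%).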

Klebsiella pneumoniae [24] = test: Antibacterial activity against drug-resistant carbapenemase producing Klebsiella pneumoniae clinical isolate KP-14-5 after 16 to 20 hrs by broth microdilution method; type: functional; method in brief: as §1
Klebsiella pneumoniae [25] = test: Antibacterial activity against drug-resistant carbapenemase producing Klebsiella pneumoniae clinical isolate KP-14-45 after 16 to 20 hrs by broth microdilution method; type: functional; method in brief: as §1
Escherichia coli [26] = test: Antibacterial activity against drug-resistant NDM1 producing Escherichia coli clinical isolate Ecl-13-62 after 16 to 20 hrs by broth microdilution method; type: functional; method in brief: as §1
Escherichia coli [27] = test: Antibacterial activity against drug-resistant NDM1 producing Escherichia coli clinical isolate CF-13-61 after 16 to 20 hrs by broth microdilution method; type: functional; method in brief: as §1
Staphylococcus aureus [28] = test: Antibacterial activity against Staphylococcus aureus ATCC 29213 after 16 to 20 hrs by broth microdilution method; type: functional; method in brief: as §3
Escherichia coli [29] = test: Antibacterial activity against drug-resistant NDM1 producing Escherichia coli clinical isolate EC-14-54 after 16 to 20 hrs by broth microdilution method; type: functional; method in brief: as §1
Staphylococcus aureus [30] = test: Induction of cytoplasmic membrane depolarization in Staphylococcus aureus ATCC 29213 at 10 to 20 ug/ml measured every 2 mins for 12 mins by DiSC35 dye-based fluorescence assay; type: functional, organism-based
Method in brief: (§4)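 Mid-log cells (~10⁸ CFU/mL) were suspended in PBS (S. aureus) or HEPES/glucose/KCl with EDTA (E. coli). They were preloaded with DiSC3(5) for 30 min (S. aureus) or 40 min (E. coli), and baseline fluorescence was read for 8 min. Compound was added to 20 µg/mL final, and fluorescence (ex 622/em 670 nm) was read every 2 min for 12 min. Water served as control.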

Staphylococcus aureus [31] = test: Antibacterial activity against methicillin-resistant Staphylococcus aureus clinical isolate 1208143 after 16 to 20 hrs by broth microdilution method; type: functional; method in brief: as §1
Klebsiella pneumoniae [32] = test: Antibacterial activity against drug-resistant carbapenemase producing Klebsiella pneumoniae clinical isolate KP-14-3 after 16 to 20 hrs by broth microdilution method; type: functional; method in brief: as §1
Klebsiella pneumoniae [33] = test: Antibacterial activity against drug-resistant carbapenemase producing Klebsiella pneumoniae clinical isolate KP-14-1 after 16 to 20 hrs by broth microdilution method; type: functional; method in brief: as §1
Escherichia coli [34] = test: Antibacterial activity against drug-resistant NDM1 producing Escherichia coli clinical isolate EC-13-49 after 16 to 20 hrs by broth microdilution method; type: functional; method in brief: as §1
Escherichia coli [35] = test: Antibacterial activity against drug-resistant NDM1 producing Escherichia coli clinical isolate KP-13-58 after 16 to 20 hrs by broth microdilution method; type: functional; method in brief: as §1
Staphylococcus aureus [36] = test: Antibacterial activity against methicillin-resistant Staphylococcus aureus clinical isolate 1104060 after 16 to 20 hrs by broth microdilution method; type: functional; method in brief: as §1
Klebsiella pneumoniae [37] = test: Antibacterial activity against drug-resistant carbapenemase producing Klebsiella pneumoniae clinical isolate KP-14-4 after 16 to 20 hrs by broth microdilution method; type: functional; method in brief: as §1
Escherichia coli [38] = test: Induction of cytoplasmic membrane depolarization in Escherichia coli ATCC 25922 at 10 to 20 ug/ml measured every 2 mins for 12 mins by DiSC35 dye-based fluorescence assay; type: functional, organism-based; method in brief: as §4
Klebsiella pneumoniae [39] = test: Antibacterial activity against drug-resistant carbapenemase producing Klebsiella pneumoniae clinical isolate EC-13-23 after 16 to 20 hrs by broth microdilution method; type: functional; method in brief: as §1
Escherichia coli [40] = test: Antibacterial activity against drug-resistant NDM1 producing Escherichia coli clinical isolate EA-14-61 after 16 to 20 hrs by broth microdilution method; type: functional; method in brief: as §1

Compound `CCCCCCCC[N+](C)(C)CC(=O)Nc1ccc(C(=O)/C=C/c2ccc(Cl)cc2)cc1.[Cl-]` has an MIC (Staphylococcus aureus [1]) of 2 µg/mL, an MIC (Staphylococcus aureus [2]) of 0.5 µg/mL and an MIC (Escherichia coli [3]) of 8 µg/mL. It also gave an MIC (Klebsiella pneumoniae [4]) of 16 µg/mL, an MIC (Klebsiella pneumoniae [5]) of 32 µg/mL and an MIC (Escherichia coli [6]) of 8 µg/mL. For the same compound, the Activity (Escherichia coli [7]) was “Active”, the MIC (Staphylococcus aureus [8]) was 1 µg/mL and the MIC (Staphylococcus aureus [9]) was 1 µg/mL. The MIC (Escherichia coli [10]) was 8 µg/mL, the MIC (Klebsiella pneumoniae [11]) was 8 µg/mL and the MIC (Klebsiella pneumoniae [12]) was 8 µg/mL. For the same compound, the MIC (Staphylococcus aureus [13]) was 1 µg/mL, the MIC (Salmonella enterica) was 8 µg/mL and the MIC (Staphylococcus aureus [14]) was 2 µg/mL. The MIC (Klebsiella pneumoniae [15]) was 16 µg/mL, the MIC (Staphylococcus aureus [16]) was 0.5 µg/mL and the MIC (Klebsiella pneumoniae [17]) was 8 µg/mL. For the same compound, the Activity (Staphylococcus aureus [18]) was “Active”, the MIC (Enterococcus faecalis) was 2 µg/mL and the MIC (Escherichia coli [19]) was 4 µg/mL. It also gave an MIC (Escherichia coli [20]) of 16 µg/mL, an MIC (Escherichia coli [21]) of 4 µg/mL and an MIC (Escherichia coli [22]) of 4 µg/mL. The HC50 at 1 h [23] was greater than 500 µg/mL, the MIC (Klebsiella pneumoniae [24]) was 8 µg/mL and the MIC (Klebsiella pneumoniae [25]) was 8 µg/mL. For the same compound, the MIC (Escherichia coli [26]) was 8 µg/mL, the MIC (Escherichia coli [27]) was 8 µg/mL and the MIC (Staphylococcus aureus [28]) was 2 µg/mL. For the same compound, the MIC (Escherichia coli [29]) was 16 µg/mL, the Activity (Staphylococcus aureus [30]) was “Active” and the MIC (Staphylococcus aureus [31]) was 2 µg/mL. For the same compound, the MIC (Klebsiella pneumoniae [32]) was 8 µg/mL, the MIC (Klebsiella pneumoniae [33]) was 16 µg/mL and the MIC (Escherichia coli [34]) was 16 µg/mL. The MIC (Escherichia coli [35]) was 4 µg/mL, the MIC (Staphylococcus aureus [36]) was 4 µg/mL and the MIC (Klebsiella pneumoniae [37]) was 8 µg/mL. The Activity (Escherichia coli [38]) was “Active”, the MIC (Klebsiella pneumoniae [39]) was 8 µg/mL and the MIC (Escherichia coli [40]) was 4 µg/mL.

From ChEMBL document CHEMBL4138242, “Synthesis and antibacterial evaluation of novel cationic chalcone derivatives possessing broad spectrum antibacterial activity” (Eur J Med Chem, 2018)
